Assay [1] has as its system HUVEC. As to the kind of experiment: Antiproliferative activity against human HUVEC cells after 24 hrs by MTT assay. The assay is classed as functional, cell-based. In a few lines:
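Primary HUVECs grown on gelatin in M-199 with 20% FBS, 10 ng/mL bFGF, 2 ng/mL VEGF, 5% CO2, 37 °C. Cells (5 × 10^3/well) exposed to a range of compound concentrations for 24 h. MTT added for 3 h, formazan dissolved in DMSO, absorbance read at 570 nm. IC50 from percentage growth versus untreated control.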

The next assay has as its system A549. The assay is described as follows: Antiproliferative activity against human A549 cells after 24 hrs by MTT assay. It is filed as functional, cell-based. As to conditions: A549, 24 h. In a few lines:
(§1)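 Cells (5 × 10^3/well) kept at 37 °C, 5% CO2 and treated with varied compound concentrations for 24 h. MTT given for a further 3 h, precipitate dissolved in DMSO, absorbance taken at 570 nm. IC50 calculated from percentage growth relative to untreated control.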

The next assay concerns HepG2. The assay is described as follows: Antiproliferative activity against human HepG2 cells after 24 hrs by MTT assay. To be noted: HepG2, 24 h. The assay is classed as functional, cell-based. Put shortly: as §1
For orientation: Formazan colour is commonly taken as a measure of viable cells.

Assay [2] in a line: Antiproliferative activity against mouse LL/2 cells after 24 hrs by MTT assay. To be noted: Lewis lung carcinoma. The assay is classed as functional, cell-based. In a few lines: as §1
The subject of assay [3] is HUVEC. As to the kind of experiment: Antimigratory activity against human HUVEC cells at 20 uM after 24 hrs by wound-healing assay. The assay is classed as functional, cell-based. Put shortly: (§2)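 HUVEC monolayers grown overnight to confluence on 0.1% gelatin, scratched with pipet tips, washed, then kept in serum-free DMEM with compound (20 or 40 μM) for 24 h at 37 °C, 5% CO2; control serum-free DMEM. Migrated cells counted manually from images at 0 and 24 h, three random fields; three independent experiments, mean ± SE.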

The test system of assay [4] is HUVEC. The assay is described as follows: Antimigratory activity against human HUVEC cells assessed as migration rate at 40 uM after 24 hrs by wound-healing assay relative to control. The assay is classed as functional. In a few lines: as §2
The subject of assay [5] is HUVEC. As to the kind of experiment: Antimigratory activity against human HUVEC cells after 24 hrs by wound-healing assay relative to honokiol. The assay is classed as functional. Put shortly:
as §2

The species named for assay [6] is Danio rerio. The assay is described as follows: Antiangiogenic activity in fli-1:enhanced GFP expressing transgenic zebrafish embryo assessed as inhibition of intersomitic vessel sprouts after 48 hrs. It is filed as functional, organism-based. In a few lines: (§3)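 Transgenic fli-1:EGFP zebrafish embryos (GFP across endothelium) sorted at about 6 hpf, 6 per well, with dead or unhealthy ones removed. Compound (10, 20, 40 μM) added to embryo water (0.2 g/L instant ocean salt) from 6 hpf for 48 h. Embryos then anesthetized in 0.05% 2-phenoxyethanol, imaged, and intersomitic and dorsal longitudinal anastomotic vessel sprouts assessed.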

Assay [7] has as its system HUVEC. As to the kind of experiment: Antiangiogenic activity against human HUVEC cells assessed as inhibition of tube formation at 20 uM after 12 hrs by matrigel-based assay. It is filed as functional. In a few lines:
(§4)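 HUVECs (1 × 10^4) in DMEM with compound (20 μM) plated on Matrigel that had set at 37 °C for 45 min; controls got DMEM alone. After 12 h at 37 °C, capillary networks were photographed and intact tubes counted in five random regions. Inhibition expressed as percentage of control.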

Assay [8] is filed under the species Danio rerio. The assay is described as follows: Antiangiogenic activity in fli-1:enhanced GFP expressing transgenic zebrafish embryo assessed as inhibition of neovacularisation at 5 uM after 24 hrs relative to control. It is filed as functional. In a few lines:
(§5)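 fli-1:EGFP transgenic zebrafish embryos sorted at about 6 hpf (6 per well), exposed in embryo water to compound at 5–40 μM for 24 h. Then anesthetized with 0.05% 2-phenoxyethanol, photographed and quantified.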

The species named for assay [9] is Danio rerio. The assay is described as follows: Antiangiogenic activity in fli-1:enhanced GFP expressing transgenic zebrafish embryo assessed as inhibition of neovacularisation at 10 uM after 24 hrs relative to control. The assay is classed as functional. Put shortly: as §5
The species named for assay [10] is Danio rerio. As to the kind of experiment: Antiangiogenic activity in fli-1:enhanced GFP expressing transgenic zebrafish embryo assessed as inhibition of neovacularisation at 20 uM after 24 hrs relative to control. The assay is classed as functional. In a few lines:
as §5

For assay [11], the system named is HUVEC. As to the kind of experiment: Antiangiogenic activity against human HUVEC cells assessed as inhibition of tube formation at 20 uM after 12 hrs by matrigel-based assay relative to honokiol. The assay is classed as functional. Put shortly:
as §4

The species named for assay [12] is Danio rerio. As to the kind of experiment: Antiangiogenic activity in fli-1:enhanced GFP expressing transgenic zebrafish embryo assessed as inhibition of dorsal longitudinal anastomic vessel sprouts after 48 hrs. The assay is classed as functional, organism-based. Put shortly: as §3
Assay [13] is filed under the species Danio rerio. As to the kind of experiment: Antiangiogenic activity in fli-1:enhanced GFP expressing transgenic zebrafish embryo assessed as inhibition of neovacularisation at 40 uM after 24 hrs relative to control. It is filed as functional. In a few lines: as §5

The record followed here is ChEMBL document CHEMBL1828544, “Structural modification of honokiol, a biphenyl occurring in Magnolia officinalis: the evaluation of honokiol analogues as inhibitors of angiogenesis and for their cytotoxicity and structure-activity relationship” (J Med Chem, 2011).

Calls of active or inactive are those of the source. The calls are words filed in the database; no cut-off is given here.

The term IC50 denotes the midpoint of a concentration-inhibition curve. Low readings indicate higher potency, high ones lower potency. A word on the inhibition: it is the drop in the measured response relative to a control, in per cent.

For the compound `C=CCc1cc(C=O)c(O)c(-c2cc(C=O)c(O)c(CC=C)c2)c1`, the half-maximal inhibitory concentration (IC50) is 15.1 µM in the assay with HUVEC [1], 30.2 µM in the assay on A549, 10.7 µM in the assay with HepG2 and 21.7 µM in assay [2]. Also, the outcome in the assay on HUVEC [3] was Active. For the same compound, in the assay with HUVEC [4], the “Migration rate relative to control” value is 21.2%. Besides, the “fold change (FC)” value in the assay on HUVEC [5] is reported as 1.5; with HUVEC [11] it was 2.5. Further, the inhibition entry in the assay filed under Danio rerio [6] and in the assay listed under Danio rerio [12] was “Dose-dependent effect” throughout. The inhibition at 20 µM in the assay with HUVEC [7] turned out to be 21.3%. In addition, the “inhibition (INH)” value in the assay listed under Danio rerio [8] is recorded as below 25%; in the assay filed under Danio rerio [9], 25%; in the assay filed under Danio rerio [10], 50%.
As for `C=CCc1cc(-c2ccccc2C(F)(F)F)ccc1O`, the “inhibition (INH)” value in the assay listed under Danio rerio [13], in the assay listed under Danio rerio [9] and in the assay listed under Danio rerio [10] was below 25% in each case. Further, the 50% inhibitory concentration (IC50) worked out at 82 µM with HUVEC [1], 59.7 µM with A549, 52.4 µM in the assay with HepG2 and 60.3 µM in assay [2]. Further, the inhibition result in the assay filed under Danio rerio [8] was “inactive”.
Turning to `C=CCc1cc(C=O)c(OC)c(-c2ccc(O)c(CC=C)c2)c1`, the “inhibition (INH)” value in the assay filed under Danio rerio [13] is 25%; in the assay filed under Danio rerio [8] it was below 25%; in the assay listed under Danio rerio [9] it was below 25%; in the assay filed under Danio rerio [10], 25%. Moreover, the IC50 was 32.5 µM with HUVEC [1], 28.6 µM in the assay on A549, 20.9 µM in the assay on HepG2 and 20.4 µM in [2]. Also, in the assay with HUVEC [3], the outcome was Active. Further, the “Migration rate relative to control” value in the assay with HUVEC [4] stood at 63.2%. For the same compound, in the assay on HUVEC [7], the inhibition at 20 µM was determined as 82.5%.
Take `C=CCc1cc(C=O)c(O)c(-c2ccc(O)c(CC=C)c2)c1`: the IC50 was 46.2 µM with HUVEC [1], 43.6 µM with A549, 32.9 µM in the assay on HepG2 and 65.3 µM in [2]. Further, the outcome in the assay on HUVEC [3] was Active. The “Migration rate relative to control” value in the assay on HUVEC [4] was 34.2%. Also, in the assay on HUVEC [7], the inhibition at 20 µM was 41.2%. In addition, the “inhibition (INH)” value is reported as below 25% in the assay listed under Danio rerio [8], 25% in the assay filed under Danio rerio [9] and 25% in the assay listed under Danio rerio [10].
Take `C=CCc1ccc(O)c(-c2ccc(OC)c(CC=C)c2)c1` [METHYLHONOKIOL]: the “inhibition (INH)” value is reported as 25% in the assay listed under Danio rerio [13], below 25% in the assay filed under Danio rerio [8], below 25% in the assay filed under Danio rerio [9] and 25% in the assay filed under Danio rerio [10]. Moreover, the IC50 in the assay with HUVEC [1] was 55.8 µM; in the assay on HepG2, 55.3 µM; in assay [2] it was 68.8 µM. Besides, in the assay on HUVEC [3], the outcome was Active. Besides, the “Migration rate relative to control” value with HUVEC [4] turned out to be 54.2%. Further, the inhibition at 20 µM in the assay with HUVEC [7] was 34.9%.
In the case of `C=CCc1cc(C=O)c(OCC)c(-c2ccc(OCC)c(CC=C)c2)c1`, the “inhibition (INH)” value in the assay filed under Danio rerio [13], in the assay filed under Danio rerio [9] and in the assay filed under Danio rerio [10] was below 25% each time. Moreover, the IC50 was found to be 37.9 µM with HUVEC [1], 39 µM with A549, 28.5 µM in the assay on HepG2 and 31.9 µM in [2]. For the same compound, the inhibition result in the assay listed under Danio rerio [8] was “inactive”.
For the compound `C=CC(C)(C)c1cc(-c2cccc([N+](=O)[O-])c2)ccc1O`, the “inhibition (INH)” value in the assay filed under Danio rerio [13] and in the assay listed under Danio rerio [10] was below 25% each time. Further, the half-maximal inhibitory concentration (IC50) was determined as 77 µM in the assay on HUVEC [1], 64 µM with A549, 56 µM with HepG2 and 45.1 µM in [2]. The inhibition entry in the assay listed under Danio rerio [8] and in the assay listed under Danio rerio [9] was “inactive” each time.
Consider `C=CCc1ccc(O)c(-c2ccc(O)c(CC=C)c2)c1` [HONOKIOL], for which the concentration for half-maximal inhibition (IC50) with HUVEC [1] stood at 52.6 µM; in assay [2], 65.4 µM. For the same compound, the result with HUVEC [3] was Active. Further, in the assay with HUVEC [4], the “Migration rate relative to control” value is 38.5%. Further, the inhibition at 20 µM with HUVEC [7] came out at 51.4%. Moreover, the “inhibition (INH)” value in the assay filed under Danio rerio [8] was below 25%; in the assay filed under Danio rerio [9], 25%; in the assay listed under Danio rerio [10], 50%.
As to `C=CCc1cc(-c2cccc([N+](=O)[O-])c2)cc(CC=C)c1O`, the “inhibition (INH)” value in the assay filed under Danio rerio [13], in the assay listed under Danio rerio [9] and in the assay listed under Danio rerio [10] was below 25% in each case. Moreover, the IC50 in the assay with HUVEC [1] is above 100 µM; with A549, 80 µM; in the assay on HepG2, 80.5 µM; in [2], 56.5 µM. The inhibition entry in the assay listed under Danio rerio [8] is “inactive”.
With `C=CCc1ccc(OC(C)C)c(-c2ccc(O)c(CC=C)c2)c1`, the “inhibition (INH)” value in the assay filed under Danio rerio [13], in the assay listed under Danio rerio [8], in the assay filed under Danio rerio [9] and in the assay filed under Danio rerio [10] was below 25% each time. For the same compound, the half-inhibitory concentration (IC50) turned out to be 65.5 µM with HUVEC [1], 53.2 µM in the assay on A549, 63.5 µM in the assay with HepG2 and 48.4 µM in [2].
